Measured values published in ChEMBL document CHEMBL3739331, “Synthesis and Bioactivities of Kanamycin B-Derived Cationic Amphiphiles” (J Med Chem, 2015).
Values after ≈ are worked out from the molar mass of the structure shown. Active and inactive are the calls of the source. No cut-off for these calls is given here.

Experiments:
[1] = tested on: Salmonella enterica; assay: Antibacterial activity against Salmonella enterica ATCC 14028 by microdilution method; format: functional
Summary of the method: (§1)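 Broth microdilution MIC against the named bacterial strain, reported in μg/mL; each determination run at least in duplicate.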

[2] = tested on: Candida albicans; assay: Antifungal activity against azole-resistant Candida albicans ATCC 64124 assessed as cell death after 12 hrs by time-kill assay; format: functional, organism-based
Summary of the method: (§2)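 Time-kill assay on C. albicans ATCC 64124 cultures exposed to test compound at 1/2 MIC, MIC and higher concentrations. Amphotericin B at 1 μg/mL and a no-drug culture serve as controls. CFU are counted at intervals over 24 h.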

[3] = tested on: Candida albicans; assay: Antifungal activity against azole-resistant Candida albicans ATCC 90819 after 48 hrs by microbroth dilution method; format: functional; conditions: ATCC 90819, 48 h
Summary of the method: (§3)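 Yeast MIC by broth microdilution, run in duplicate. The aminoglycoside compounds are read as MIC-0 (complete inhibition). Azoles are read as MIC-2 (50% inhibition).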

[4] = tested on: Enterobacter cloacae; assay: Antibacterial activity against Enterobacter cloacae ATCC 13047 by microdilution method; format: functional; summary of the method: as §1
[5] = tested on: Candida albicans; assay: Antifungal activity against azole-resistant Candida albicans ATCC 64124 at sub-MIC measured over 24 hrs by time-kill assay; format: functional, organism-based; summary of the method: as §2
[6] = tested on: Candida albicans; assay: Antifungal activity against azole-resistant Candida albicans ATCC 90819 after 48 hrs in presence of posaconazole by checkerboard microdilution assay; format: functional; conditions: ATCC 90819, 48 h
Summary of the method: (§4)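 Checkerboard combinations of the aminoglycoside amphiphile with posaconazole against yeast strains, run in duplicate. Each agent's MIC is taken alone and in combination. The fractional inhibitory concentration index (FICI) is calculated to classify the interaction.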

[7] = tested on: Candida albicans; assay: Antifungal activity against azole-resistant Candida albicans ATCC 64124 assessed as cell membrane permeabilization at 1 times MIC after 1 hr by propidium iodide-staining based fluorescence microscopic analysis (reference value: <2%); format: functional
[8] = tested on: Candida albicans; assay: Antifungal activity against azole-resistant Candida albicans ATCC 64124 assessed as cell membrane permeabilization at twice the MIC after 1 hr by propidium iodide-staining based fluorescence microscopic analysis (reference value: <2%); format: functional
[9] = tested on: Mycobacterium tuberculosis; assay: Activity of Mycobacterium tuberculosis Eis assessed as compound acetylation activity by Ellman's method
[10] = tested on: Escherichia coli; assay: Antibacterial activity against Escherichia coli MC1061 by microdilution method; format: functional
Summary of the method: (§5)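 Broth microdilution MIC, in μg/mL, against a panel of Gram-positive and Gram-negative strains. Run at least in duplicate.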

[11] = tested on: Staphylococcus epidermidis; assay: Antibacterial activity against Staphylococcus epidermidis ATCC 12228 by microdilution method; format: functional; summary of the method: as §1
[12] = tested on: A549; assay: Cytotoxicity against human A549 cells after 24 hrs by resazurin assay; format: cell-based; conditions: Homo sapiens, A549, 24 h
[13] = tested on: Staphylococcus aureus; assay: Antibacterial activity against methicillin-resistant Staphylococcus aureus by microdilution method; format: functional; summary of the method: as §5
[14] = Activity of AAC(3)-4 (unknown origin)/Serratia marcescens AAC(6')-2d assessed as compound conversion to 3'-acetylated product incubated for 20 hrs by TLC analysis
[15] = tested on: Staphylococcus aureus; assay: Antibacterial activity against Staphylococcus aureus NRS385 (USA 300) by microdilution method; format: functional; summary of the method: as §5
[16] = tested on: Serratia marcescens; assay: Activity of Serratia marcescens AAC(6')-2d assessed as compound acetylation activity by Ellman's method
[17] = tested on: Pseudomonas aeruginosa; assay: Antibacterial activity against Pseudomonas aeruginosa ATCC 27853 by microdilution method; format: functional; summary of the method: as §1
[18] = tested on: Aspergillus nidulans; assay: Antifungal activity against Aspergillus nidulans ATCC 38163 after 48 hrs by microbroth dilution method; format: functional; conditions: ATCC 38163, 48 h
Summary of the method: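 Filamentous fungus MIC by broth microdilution, run in duplicate. All compounds are read as MIC-0 (complete inhibition).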

[19] = tested on: Acinetobacter baumannii; assay: Antibacterial activity against Acinetobacter baumannii ATCC 19606 by microdilution method; format: functional; summary of the method: as §1
[20] = tested on: Candida albicans; assay: Antifungal activity against azole-susceptible Candida albicans ATCC MYA-2310 after 48 hrs by microbroth dilution method; format: functional; conditions: ATCC MYA-2310, 48 h; summary of the method: as §3
[21] = tested on: Candida albicans; assay: Antifungal activity against azole-resistant Candida albicans ATCC 64124 after 48 hrs by microbroth dilution method; format: functional; conditions: ATCC 64124, 48 h; summary of the method: as §3
[22] = tested on: Candida albicans; assay: Antifungal activity against azole-susceptible Candida albicans ATCC MYA-2310 after 48 hrs in presence of posaconazole by checkerboard microdilution assay; format: functional; conditions: ATCC MYA-2310, 48 h; summary of the method: as §4
[23] = tested on: Bacillus subtilis; assay: Antibacterial activity against Bacillus subtilis 168 by microdilution method; format: functional; conditions: subsp. subtilis str. 168; summary of the method: as §1
[24] = tested on: Candida albicans; assay: Antifungal activity against azole-susceptible Candida albicans ATCC MYA-2876 after 48 hrs by microbroth dilution method; format: functional; conditions: ATCC MYA-2876, 48 h; summary of the method: as §3
[25] = Hemolytic activity against mouse RBC at 500 ug/ml after 60 mins; format: ADME, cell-based, Erythrocyte; conditions: red blood cells, read-out: Activity
[26] = tested on: Candida albicans; assay: Antifungal activity against azole-susceptible Candida albicans ATCC MYA-2876 after 48 hrs in presence of posaconazole by checkerboard microdilution assay; format: functional; conditions: ATCC MYA-2876, 48 h; summary of the method: as §4
[27] = tested on: Candida albicans; assay: Antifungal activity against azole-resistant Candida albicans MYA-1003 after 48 hrs in presence of posaconazole by checkerboard microdilution assay; format: functional; conditions: MYA-1003, 48 h; summary of the method: as §4
[28] = Activity of Mycobacterium tuberculosis AAC(2')-1c/AAC(3)-4 (unknown origin)/Serratia marcescens AAC(6')-2d (unknown origin) assessed as compound conversion to 3'-monoacetylated product incubated for 20 hrs by TLC analysis
[29] = Activity of AAC(6')-1e/APH(2'')-1a (unknown origin) assessed as compound acetylation activity by Ellman's method
[30] = tested on: Staphylococcus aureus; assay: Antibacterial activity against Staphylococcus aureus NRS382 (USA 100) by microdilution method; format: functional; summary of the method: as §1
[31] = tested on: Listeria monocytogenes; assay: Antibacterial activity against Listeria monocytogenes ATCC 19115 by microdilution method; format: functional; summary of the method: as §1
[32] = Activity of AAC(3)-4 (unknown origin) assessed as compound acetylation activity by Ellman's method
[33] = tested on: Candida albicans; assay: Antifungal activity against azole-resistant Candida albicans ATCC 10231 after 48 hrs by microbroth dilution method; format: functional; conditions: ATCC 10231, 48 h; summary of the method: as §3
[34] = Activity of Mycobacterium tuberculosis AAC(2')-1c/Serratia marcescens AAC(6')-2d assessed as compound conversion to 6'-monoacetylated product incubated for 20 hrs by TLC analysis
[35] = tested on: Candida albicans; assay: Antifungal activity against azole-resistant Candida albicans ATCC 64124 at MIC measured after 6 hrs by time-kill assay; format: functional; summary of the method: as §2
[36] = tested on: Candida albicans; assay: Antifungal activity against azole-resistant Candida albicans ATCC 10231 after 48 hrs in presence of posaconazole by checkerboard microdilution assay; format: functional; conditions: ATCC 10231, 48 h; summary of the method: as §4
[37] = tested on: Staphylococcus aureus; assay: Antibacterial activity against Staphylococcus aureus NRS383 (USA 200) by microdilution method; format: functional; summary of the method: as §1
[38] = tested on: Candida albicans; assay: Antifungal activity against azole-resistant Candida albicans MYA-1237 after 48 hrs in presence of posaconazole by checkerboard microdilution assay; format: functional; conditions: MYA-1237, 48 h; summary of the method: as §4
[39] = tested on: Candida albicans; assay: Antifungal activity against azole-resistant Candida albicans ATCC 64124 after 48 hrs in presence of posaconazole by checkerboard microdilution assay; format: functional; conditions: ATCC 64124, 48 h; summary of the method: as §4
[40] = tested on: Bacillus subtilis subsp. subtilis str. 168; assay: Activity of Bacillus subtilis 168 APH(2'')-1a assessed as compound phosphorylation activity by Ellman's method
[41] = tested on: Mycobacterium tuberculosis; assay: Activity of Mycobacterium tuberculosis AAC(2')-1c assessed as compound acetylation activity by Ellman's method
[42] = tested on: Candida albicans; assay: Antifungal activity against azole-resistant Candida albicans MYA-1237 after 48 hrs by microbroth dilution method; format: functional; conditions: MYA-1237, 48 h; summary of the method: as §3
[43] = Hemolytic activity against mouse RBC at 7.8 ug/ml after 60 mins; format: ADME, cell-based, Erythrocyte; conditions: red blood cells, read-out: Activity
[44] = tested on: Klebsiella pneumoniae; assay: Antibacterial activity against Klebsiella pneumoniae ATCC 27736 by microdilution method; format: functional; summary of the method: as §1
[45] = tested on: Candida albicans; assay: Antifungal activity against azole-resistant Candida albicans MYA-1003 after 48 hrs by microbroth dilution method; format: functional; conditions: MYA-1003, 48 h; summary of the method: as §3
[46] = Activity of Mycobacterium tuberculosis AAC(2')-1c/AAC(3)-4 (unknown origin) assessed as compound conversion to 3'-acetylated product incubated for 20 hrs by TLC analysis
[47] = Cytotoxicity against human BEAS2B cells after 24 hrs by resazurin assay; format: cell-based, BEAS-2B; conditions: Homo sapiens, BEAS-2B

CCCCCCCCCCCCCCSC[C@@H]1O[C@@H](O[C@@H]2[C@@H](O)[C@H](O[C@@H]3O[C@@H](CN)[C@H](O)[C@@H](O)[C@@H]3N)[C@@H](N)C[C@H]2N)[C@@H](O)[C@H](N)[C@H]1O (stereo in doubt)
MIC [1]: 32 µg/mL (≈ 46 µM)
Activity [2]: Active
MIC [3]: 15.6 µg/mL (≈ 22.4 µM)
MIC [4]: 128 µg/mL (≈ 184 µM)
Activity [5]: Active
MIC [6]: 1 µg/mL
Activity [7]: 84%
Activity [8]: 49%
Activity [9]: inactive
MIC [10]: > 128 µg/mL
MIC [11]: > 128 µg/mL
IC50 [12]: > 62.5 µg/mL
MIC [13]: 32 µg/mL (≈ 46 µM)
Activity [14]: Active
MIC [15]: 16 µg/mL (≈ 23 µM)
Activity [16]: inactive
MIC [17]: 64 µg/mL (≈ 92 µM)
MIC [18]: ≤ 1.95 µg/mL
MIC [19]: > 128 µg/mL
MIC [20]: 7.8 µg/mL (≈ 11.2 µM)
MIC [21]: 7.8 µg/mL (≈ 11.2 µM)
MIC [22]: 1 µg/mL
MIC [23]: > 128 µg/mL
MIC [24]: 7.8 µg/mL (≈ 11.2 µM)
hemolysis at 1 h, 500 ug/ml [25]: 73%
MIC [26]: 1 µg/mL
MIC [27]: 2 µg/mL
Activity [28]: Active
Activity [29]: inactive
MIC [30]: 32 µg/mL (≈ 46 µM)
MIC [31]: 0.5 µg/mL (≈ 0.718 µM)
Activity [32]: inactive
MIC [33]: 7.8 µg/mL (≈ 11.2 µM)
Activity [34]: Active
LCK [35]: >=2
MIC [36]: 4 µg/mL
MIC [37]: 8 µg/mL (≈ 11.5 µM)
MIC [38]: 1 µg/mL
MIC [39]: 1 µg/mL
Activity [40]: inactive
Activity [41]: inactive
MIC [42]: 7.8 µg/mL (≈ 11.2 µM)
hemolysis at 1 h, 7.8 ug/ml [43]: 15%
MIC [44]: > 128 µg/mL
MIC [45]: 7.8 µg/mL (≈ 11.2 µM)
Activity [46]: Active
IC50 [47]: > 62.5 µg/mL
